Calls of active or inactive are those of the source. The calls are words filed in the database; no cut-off is given here. Square brackets hold non-standard residues; d marks the D form. Peptide text beside a SMILES is read from it. Some results are limits rather than exact numbers.

In assay [1] the target is T1, Melanocortin receptor 5 (Mus musculus, UniProt P41149). Briefly: Antagonist activity at mouse melanocortin receptor 5 expressed in HEK293 cells assessed as inhibition of NDP-MSH-induced cAMP accumulation incubated for 2 hrs by cAMP Alpha-screen assay based Schild analysis. In kind it is functional, cell-based. To be noted: read-out: pA2 (converted). (Cyclic AMP is a second messenger, typically raised through Gs and lowered through Gi signalling.)

Assay [2] addresses Melanocyte-stimulating hormone receptor (Mus musculus) (UniProt Q01727). The assay is described as follows: Ratio of IC50 for MDE6-82-3c to IC50 for test compound for displacement of [125I]-NDP-MSH from mouse melanocortin receptor 1 expressed in HEK293 cell mebranes incubated for 1 hr by automatic gamma counting method. Summed up: (§1)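 Cells washed, lysed 10 min with 0.1 M NaOH/1% Triton X-100, then gamma-counted. Specific binding defined with unlabelled NDP-MSH and normalized to it. Duplicate wells, two experiments. IC50 by non-linear fit. Fold difference taken relative to the Asn-parent macrocycle control.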
(In general: In a radioligand displacement assay an active substance lowers the binding of a labelled ligand.)

Assay [3] addresses T2, Melanocortin receptor 4 (Homo sapiens, UniProt P32245). Briefly: Ratio of IC50 for MDE6-82-3c to IC50 for test compound for displacement of [125I]-NDP-MSH from human melanocortin receptor 4 expressed in HEK293 cell membranes incubated for 1 hr by automatic gamma counting method. In short, it runs like this:
as §1

For assay [4], the target named is Melanocortin receptor 5 (Mus musculus) (UniProt P41149). Briefly: Inverse agonist activity at mouse melanocortin receptor 5 expressed in HEK293 cells assessed as inhibition of basal cAMP accumulation at 100 uM incubated for 2 hrs by cAMP Alpha-screen assay relative to control. The format is functional, cell-based. In short, it runs like this:
(§2)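 AlphaScreen cAMP assay in stably transfected HEK293 cells, with 10,000 cells/well in IBMX-containing HBSS/HEPES buffer pH 7.4. Peptide alone, up to 100 μM, 2 h at room temperature in the dark, then 2 h lysis/detection. Inverse agonism taken as percent decrease of cAMP from basal, relative to maximal NDP-MSH signal, at 100 μM. Duplicates, three independent experiments.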

The target in assay [5] is T2, Melanocortin receptor 4. The assay is described as follows: Inverse agonist activity at human melanocortin receptor 4 expressed in HEK293 cells assessed as inhibition of basal cAMP accumulation incubated for 2 hrs by cAMP Alpha-screen assay. The format is functional, cell-based. In short, it runs like this:
as §2

Assay [6] deals with Melanocortin receptor 4 (Mus musculus, UniProt P56450). The assay is described as follows: Agonist activity at mouse melanocortin receptor 4 expressed in HEK293 cells assessed as stimulation of cAMP accumulation incubated for 2 hrs by cAMP Alpha-screen assay. The format is functional, cell-based.
The target in assay [7] is Melanocortin receptor 4 (Mus musculus) (UniProt P56450). The assay is described as follows: Ratio of IC50 for MDE6-82-3c to IC50 for test compound for displacement of [125I]-NDP-MSH from mouse melanocortin receptor 4 expressed in HEK293 cell mebranes incubated for 1 hr by automatic gamma counting method. Summed up: as §1
Assay [8] addresses T3, Melanocortin receptor 3 (Mus musculus, UniProt P33033). The assay is described as follows: Displacement of [125I]-NDP-MSH from mouse melanocortin receptor 3 expressed in HEK293 cell mebranes incubated for 1 hr by automatic gamma counting method. The format is cell-based.
The target of assay [9] is Melanocyte-stimulating hormone receptor (Mus musculus) (UniProt Q01727). The assay is described as follows: Agonist activity at mouse melanocortin receptor 1 expressed in HEK293 cells assessed as stimulation of cAMP accumulation at 100 uM incubated for 2 hrs by cAMP Alpha-screen assay relative to control. The format is functional, cell-based.
The target in assay [10] is T1, Melanocortin receptor 5. Briefly: Displacement of [125I]-NDP-MSH from mouse melanocortin receptor 5 expressed in HEK293 cell mebranes incubated for 1 hr by automatic gamma counting method. The format is cell-based.
In assay [11] the target is T3, Melanocortin receptor 3. The assay is described as follows: Agonist activity at mouse melanocortin receptor 3 expressed in HEK293 cells assessed as stimulation of cAMP accumulation incubated for 2 hrs by cAMP Alpha-screen assay. The format is functional, cell-based.
Assay [12] has as its target T3, Melanocortin receptor 3. The assay is described as follows: Antagonist activity at mouse melanocortin receptor 3 expressed in HEK293 cells assessed as inhibition of NDP-MSH-induced cAMP accumulation incubated for 2 hrs by cAMP Alpha-screen assay based Schild analysis. The following applies: read-out: pA2 (converted). In kind it is functional, cell-based. Summed up:
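NDP-MSH (10−6 to 10−12) plus antagonist at 10,000, 5,000, 1,000 and 500 nM, 2 h dark at room temperature. AlphaScreen cAMP read after lysis/bead step 2 h. Schild pA2; duplicates, at least three independent experiments.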

T3 sequence (P33033 whole entry): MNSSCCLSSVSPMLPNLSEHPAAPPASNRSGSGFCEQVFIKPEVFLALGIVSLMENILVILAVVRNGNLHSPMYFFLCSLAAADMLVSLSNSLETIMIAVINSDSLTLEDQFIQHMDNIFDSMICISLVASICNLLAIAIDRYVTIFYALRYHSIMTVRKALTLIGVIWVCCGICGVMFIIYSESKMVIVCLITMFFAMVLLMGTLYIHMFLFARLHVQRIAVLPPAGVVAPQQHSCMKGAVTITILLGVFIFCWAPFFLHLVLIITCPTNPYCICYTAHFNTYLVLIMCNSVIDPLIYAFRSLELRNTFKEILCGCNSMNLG
T2 sequence (P32245 whole entry): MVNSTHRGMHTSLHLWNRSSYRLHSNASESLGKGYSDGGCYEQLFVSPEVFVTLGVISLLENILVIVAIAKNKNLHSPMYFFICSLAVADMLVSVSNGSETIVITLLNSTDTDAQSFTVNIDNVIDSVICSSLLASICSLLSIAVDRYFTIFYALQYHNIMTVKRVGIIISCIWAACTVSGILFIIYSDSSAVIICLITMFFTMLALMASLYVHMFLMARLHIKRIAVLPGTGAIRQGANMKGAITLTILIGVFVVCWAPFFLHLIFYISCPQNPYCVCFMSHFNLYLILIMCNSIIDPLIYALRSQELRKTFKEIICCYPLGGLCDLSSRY
T1 sequence (P41149 whole entry): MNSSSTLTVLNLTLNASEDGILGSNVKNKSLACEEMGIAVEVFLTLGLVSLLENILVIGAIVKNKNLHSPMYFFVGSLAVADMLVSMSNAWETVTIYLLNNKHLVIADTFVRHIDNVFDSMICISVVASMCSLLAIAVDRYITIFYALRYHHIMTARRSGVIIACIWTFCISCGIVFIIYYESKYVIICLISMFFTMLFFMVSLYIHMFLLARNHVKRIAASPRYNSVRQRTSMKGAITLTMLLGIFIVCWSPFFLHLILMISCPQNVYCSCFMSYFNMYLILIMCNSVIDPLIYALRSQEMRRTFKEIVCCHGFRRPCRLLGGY
Melanocyte-stimulating hormone receptor (Mus musculus), sequence (Q01727 whole entry, looked up): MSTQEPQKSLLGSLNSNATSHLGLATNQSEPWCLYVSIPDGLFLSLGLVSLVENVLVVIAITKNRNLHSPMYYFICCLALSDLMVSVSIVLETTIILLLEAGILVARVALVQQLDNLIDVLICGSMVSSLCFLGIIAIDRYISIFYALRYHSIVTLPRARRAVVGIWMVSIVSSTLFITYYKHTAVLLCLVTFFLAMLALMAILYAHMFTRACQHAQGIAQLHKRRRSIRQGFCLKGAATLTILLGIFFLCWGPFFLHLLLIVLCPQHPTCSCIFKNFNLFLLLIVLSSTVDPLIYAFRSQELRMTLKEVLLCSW
Melanocortin receptor 4 (Mus musculus, UniProt P56450), sequence (P56450 whole entry): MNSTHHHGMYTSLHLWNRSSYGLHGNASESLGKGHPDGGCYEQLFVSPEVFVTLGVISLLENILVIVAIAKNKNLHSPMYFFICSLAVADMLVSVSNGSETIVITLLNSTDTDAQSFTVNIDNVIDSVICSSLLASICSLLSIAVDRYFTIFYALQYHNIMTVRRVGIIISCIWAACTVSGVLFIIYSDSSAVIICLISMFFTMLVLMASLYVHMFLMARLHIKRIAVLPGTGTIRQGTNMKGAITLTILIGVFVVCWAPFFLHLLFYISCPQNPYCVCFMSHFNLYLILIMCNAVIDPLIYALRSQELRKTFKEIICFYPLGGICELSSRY
Melanocortin receptor 4 (Mus musculus), sequence (P56450 whole entry): as above
Melanocortin receptor 5 (Mus musculus), sequence (P41149 whole entry): as the sequence (P41149 whole entry) above

For `C[C@@H]1NC(=O)[C@H](CC(N)=O)NC(=O)[C@H](Cc2ccccc2)NC(=O)[C@H](Cc2ccccc2)NC(=O)[C@H](CS)NC(=O)[C@@H]2CCCN2C(=O)[C@H]2CCCN2C(=O)[C@H](Cc2ccccc2)NC1=O` (cyclo(PCFFNAF[dP])), the Kb at Melanocortin receptor 5 [1] and at Melanocortin receptor 3 [12] was over 10 µM each time. Also, the Ratio IC50 in [2] turned out to be 3; at Melanocortin receptor 4 [3] it was 300; in assay [7], 90. For the same compound, in [4], the inhibition worked out at 32%. Further, the outcome on Melanocortin receptor 4 [5] was inactive. Moreover, the EC50 on Melanocortin receptor 4 [6] and on Melanocortin receptor 3 [11] was over 100 µM in each case. Besides, the IC50 on Melanocortin receptor 3 [8] and on Melanocortin receptor 5 [10] was over 100 µM throughout. Also, in [9], the Activity was found to be 46%.

By inhibition is commonly meant the relative decrease from the control value, in per cent. In general, EC50 refers to the concentration giving half of the maximal effect. As usually defined, the IC50 is the point on the concentration scale where inhibition reaches its midpoint. Read a high IC50 as weaker potency.

For the origin of these results see ChEMBL document CHEMBL4354837 (J Med Chem, 2020).
